Active and inactive are the calls of the source. The calls are words filed in the database; no cut-off is given here.
How the values were obtained:
[1] = target: CDK6/cyclin D3 (Homo sapiens) (UniProt P30281+Q00534); assay: Inhibition of recombinant full-length human CDK6/cyclinD3 at 500 nM using histone H1 as substrate measured after 40 mins in presence of [gamma33P]ATP by scintillation counting method relative to control; assay type: protein-complex assay
Summary of the method: (§1)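 Percent inhibition of kinase activity at a single compound concentration, measured by the outsourced Eurofins KinaseProfiler panel. Values are the mean of two independent experiments.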

SiHa = assay: Antiproliferative activity against human SiHa cells assessed as inhibition of cell viability at 500 nM after 72 hrs by CCK-8 assay relative to control; assay type: functional
Summary of the method: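 Single-concentration viability screen using CCK-8. Cells were seeded at 3000/well and treated for 72 h. A450 read after 1-4 h with reagent. Percent inhibition calculated against untreated control and blank wells as (Ac−As)/(Ac−Ab)×100%.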

NCI-H1299 [2] = assay: Antiproliferative activity against human H1299 cells assessed as inhibition of cell viability after 72 hrs by CCK-8 assay; assay type: functional, cell-based; conditions: NCI-H1299, 72 h
Summary of the method: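 Cells kept at 37 °C, 5% CO2 in DMEM or RPMI-1640 with 10% FBS and 1% penicillin/streptomycin, then seeded at 3000 cells/well (adherent) or 10,000 cells/well (suspension). Exposed to a range of concentrations for 72 h. CCK-8 added for 1-4 h before reading A450. […] Three independent experiments.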

NCI-H1299 [3] = assay: Induction of apoptosis in human H1299 cells assessed as increase in Bim level at 0.25 to 1 uM after 24 hrs by Western blot analysis; assay type: functional, cell-based
Summary of the method: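 A549 or H1299 cells exposed to the indicated concentrations for 24 h. Protein extracts then immunoblotted for apoptosis-pathway proteins (Bcl2, Bim, cleaved caspase 3).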

A549 = assay: Downregulation of NANOG in human A549 cells at 0.25 to 1 uM by Western blot analysis; assay type: functional, cell-based
[4] = Toxicity in Balb/c mouse xenografted with human H1299 cells assessed as effect on body weight at 20 to 80 mg/kg, po administered for 21 days and measured daily […]; assay type: organism-based; conditions: in vivo, 504 h
[5] = target: Mitogen-activated protein kinase kinase kinase 5 (Homo sapiens) (UniProt Q99683); assay: Inhibition of recombinant human ASK1 (649 to 946 residues) at 1 uM using myelin basic protein as substrate measured after 40 mins in presence of [gamma33P]ATP by scintillation counting method relative to control
[6] = tested on: Serine/threonine-protein kinase B-raf (Homo sapiens), P15056 [V600E]; assay: Inhibition of recombinant human BRAF V599E mutant (416 to end residues) at 1 uM using myelin basic protein as substrate measured after 40 mins in presence of [gamma33P]ATP by scintillation counting method relative to control
[7] = target: MAP/microtubule affinity-regulating kinase 4 (Homo sapiens) (UniProt Q96L34); assay: Inhibition of full-length recombinant human MARK4 at 1 uM using KKKVSRSGLYRSPSMPENLNRPR as substrate measured after 40 mins in presence of [gamma33P]ATP by scintillation counting method relative to control; summary of the method: as §1
[8] = target: Mitogen-activated protein kinase kinase kinase 9 (Homo sapiens) (UniProt P80192); assay: Inhibition of recombinant human MLK1 (134 to 414 residues) at 1 uM using casein as substrate measured after 40 mins in presence of [gamma33P]ATP by scintillation counting method relative to control
[9] = target: Calcium/calmodulin-dependent protein kinase kinase 1 (Homo sapiens) (UniProt Q8N5S9); assay: Inhibition of recombinant full-length human CaMKK1 at 1 uM using calmodulin as substrate measured after 40 mins in presence of [gamma33P]ATP by scintillation counting method relative to control
[10] = tested on: Calcium/calmodulin-dependent protein kinase kinase 2 (Homo sapiens), Q96RR4 [T85S]; assay: Inhibition of recombinant full-length human CaMKK2 T85S mutant at 1 uM using calmodulin as substrate measured after 40 mins in presence of [gamma33P]ATP by scintillation counting method relative to control
[11] = target: Dual specificity protein kinase CLK4 (Homo sapiens) (UniProt Q9HAZ1); assay: Inhibition of recombinant human CLK4 (128 to end residues) at 1 uM using YRRAAVPPSPSLSRHSSPHQS(p) EDEEE as substrate measured after 40 mins in presence of [gamma33P]ATP by scintillation counting method relative to control
Summary of the method: (§2)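 Single-point inhibition at 1 µM was measured in the Eurofins KinaseProfiler panel. Values are the mean of two independent experiments.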

[12] = target: Serine/threonine-protein kinase NLK (Homo sapiens) (UniProt Q9UBE8); assay: Inhibition of recombinant human NLK (121 to end residues) at 1 uM using myelin basic protein as substrate measured after 40 mins in presence of [gamma33P]ATP by scintillation counting method relative to control
[13] = target: Ephrin type-A receptor 4 (Homo sapiens) (UniProt P54764); assay: Inhibition of recombinant human EphA4 (601 to 892 residues) at 1 uM using poly(Glu, Tyr) 4:1 as substrate measured after 40 mins in presence of [gamma33P]ATP by scintillation counting method relative to control; summary of the method: as §2
[14] = target: Proto-oncogene tyrosine-protein kinase receptor Ret (Homo sapiens) (UniProt P07949); assay: Inhibition of human Ret (658 to end residues) at 1 uM using KKKSPGEYVNIEFG as substrate measured after 40 mins in presence of [gamma33P]ATP by scintillation counting method relative to control; summary of the method: as §1
[15] = target: Tyrosine-protein kinase receptor TYRO3 (Homo sapiens) (UniProt Q06418); assay: Inhibition of human RSE (451 to end residues) at 1 uM using KVEKIGEGTYGVVYK as substrate measured after 40 mins in presence of [gamma33P]ATP by scintillation counting method relative to control; summary of the method: as §1
[16] = target: Homeodomain-interacting protein kinase 1 (Homo sapiens) (UniProt Q86Z02); assay: Inhibition of recombinant human activated HIPK1 (158 to 555 residues) at 1 uM using myelin basic protein as substrate measured after 40 mins in presence of [gamma33P]ATP by scintillation counting method relative to control
[17] = target: Dual specificity mitogen-activated protein kinase kinase 1 (Homo sapiens) (UniProt Q02750); assay: Inhibition of recombinant full-length human MEK1 at 1 uM using unactive MAPK2 as substrate measured after 40 mins in presence of [gamma33P]ATP by scintillation counting method relative to control
[18] = target: Tyrosine-protein kinase Yes (Homo sapiens) (UniProt P07947); assay: Inhibition of recombinant full-length human YES at 1 uM using poly(Glu, Tyr) 4:1 as substrate measured after 40 mins in presence of [gamma33P]ATP by scintillation counting method relative to control
Homo sapiens = species: Homo sapiens; assay: Inhibition of recombinant full-length human ATRIP/ATR M211T mutant at 1 uM using GST-cMyc-p53 as substrate measured after 40 mins by fluorescence assay relative to control
[19] = target: PI3-kinase p110-alpha/p85-alpha (Homo sapiens) (UniProt P27986+P42336); assay: Inhibition of recombinant full-length human PI3K p110alpha/p85alpha at 1 uM using phosphatidylinositol-4, 5-bisphosphate as substrate measured after 40 mins by fluorescence assay relative to control; assay type: protein-complex assay

Chain of Ephrin type-A receptor 4 (Homo sapiens) (P54764 whole entry, the tested form may be a part): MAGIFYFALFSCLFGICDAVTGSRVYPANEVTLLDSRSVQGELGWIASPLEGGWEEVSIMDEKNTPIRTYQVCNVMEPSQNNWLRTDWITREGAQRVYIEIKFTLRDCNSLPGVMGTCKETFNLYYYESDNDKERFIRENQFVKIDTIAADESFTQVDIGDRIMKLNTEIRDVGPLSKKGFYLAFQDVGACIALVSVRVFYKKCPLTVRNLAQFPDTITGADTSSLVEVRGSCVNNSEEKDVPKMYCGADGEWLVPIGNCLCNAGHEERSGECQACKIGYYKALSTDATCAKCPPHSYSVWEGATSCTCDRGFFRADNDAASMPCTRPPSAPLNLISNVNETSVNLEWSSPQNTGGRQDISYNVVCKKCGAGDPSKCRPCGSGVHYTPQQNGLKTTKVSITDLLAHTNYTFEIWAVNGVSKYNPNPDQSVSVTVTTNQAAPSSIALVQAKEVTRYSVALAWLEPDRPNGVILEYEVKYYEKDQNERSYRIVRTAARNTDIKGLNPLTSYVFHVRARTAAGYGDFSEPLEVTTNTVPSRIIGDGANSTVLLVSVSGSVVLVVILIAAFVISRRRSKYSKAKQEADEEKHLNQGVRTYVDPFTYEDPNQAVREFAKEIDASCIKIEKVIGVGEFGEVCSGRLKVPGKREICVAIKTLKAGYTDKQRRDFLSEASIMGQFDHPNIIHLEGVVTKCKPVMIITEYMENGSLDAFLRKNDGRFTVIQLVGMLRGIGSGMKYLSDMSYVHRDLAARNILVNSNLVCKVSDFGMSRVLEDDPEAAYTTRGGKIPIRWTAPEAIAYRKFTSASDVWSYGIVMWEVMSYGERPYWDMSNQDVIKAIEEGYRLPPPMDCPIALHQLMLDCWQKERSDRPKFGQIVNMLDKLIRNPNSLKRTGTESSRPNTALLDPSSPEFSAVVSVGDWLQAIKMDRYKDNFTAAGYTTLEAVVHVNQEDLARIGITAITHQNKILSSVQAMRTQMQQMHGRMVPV
Chain of MAP/microtubule affinity-regulating kinase 4 (Homo sapiens) (Q96L34 whole entry, the tested form may be a part): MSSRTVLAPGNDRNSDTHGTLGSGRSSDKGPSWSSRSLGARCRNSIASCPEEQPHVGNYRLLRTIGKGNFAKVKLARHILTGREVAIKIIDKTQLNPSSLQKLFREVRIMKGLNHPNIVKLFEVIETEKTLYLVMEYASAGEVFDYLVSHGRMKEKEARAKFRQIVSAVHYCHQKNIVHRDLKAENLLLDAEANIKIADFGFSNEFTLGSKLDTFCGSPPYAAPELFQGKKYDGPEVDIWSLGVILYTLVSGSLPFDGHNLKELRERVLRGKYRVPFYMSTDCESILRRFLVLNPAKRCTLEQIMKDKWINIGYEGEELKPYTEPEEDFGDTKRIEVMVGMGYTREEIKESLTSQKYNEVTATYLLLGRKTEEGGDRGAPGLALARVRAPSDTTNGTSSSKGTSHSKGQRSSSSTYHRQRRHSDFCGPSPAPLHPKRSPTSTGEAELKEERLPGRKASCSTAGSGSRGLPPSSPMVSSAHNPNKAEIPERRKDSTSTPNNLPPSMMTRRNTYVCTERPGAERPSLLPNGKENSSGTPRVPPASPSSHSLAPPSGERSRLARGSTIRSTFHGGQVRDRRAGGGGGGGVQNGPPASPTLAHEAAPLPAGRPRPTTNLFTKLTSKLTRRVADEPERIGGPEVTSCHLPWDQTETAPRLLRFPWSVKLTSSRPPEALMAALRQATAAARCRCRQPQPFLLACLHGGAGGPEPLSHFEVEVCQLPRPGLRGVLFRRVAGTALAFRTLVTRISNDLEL
Chain of Mitogen-activated protein kinase kinase kinase 9 (Homo sapiens) (P80192 whole entry, looked up, the tested form may be a part): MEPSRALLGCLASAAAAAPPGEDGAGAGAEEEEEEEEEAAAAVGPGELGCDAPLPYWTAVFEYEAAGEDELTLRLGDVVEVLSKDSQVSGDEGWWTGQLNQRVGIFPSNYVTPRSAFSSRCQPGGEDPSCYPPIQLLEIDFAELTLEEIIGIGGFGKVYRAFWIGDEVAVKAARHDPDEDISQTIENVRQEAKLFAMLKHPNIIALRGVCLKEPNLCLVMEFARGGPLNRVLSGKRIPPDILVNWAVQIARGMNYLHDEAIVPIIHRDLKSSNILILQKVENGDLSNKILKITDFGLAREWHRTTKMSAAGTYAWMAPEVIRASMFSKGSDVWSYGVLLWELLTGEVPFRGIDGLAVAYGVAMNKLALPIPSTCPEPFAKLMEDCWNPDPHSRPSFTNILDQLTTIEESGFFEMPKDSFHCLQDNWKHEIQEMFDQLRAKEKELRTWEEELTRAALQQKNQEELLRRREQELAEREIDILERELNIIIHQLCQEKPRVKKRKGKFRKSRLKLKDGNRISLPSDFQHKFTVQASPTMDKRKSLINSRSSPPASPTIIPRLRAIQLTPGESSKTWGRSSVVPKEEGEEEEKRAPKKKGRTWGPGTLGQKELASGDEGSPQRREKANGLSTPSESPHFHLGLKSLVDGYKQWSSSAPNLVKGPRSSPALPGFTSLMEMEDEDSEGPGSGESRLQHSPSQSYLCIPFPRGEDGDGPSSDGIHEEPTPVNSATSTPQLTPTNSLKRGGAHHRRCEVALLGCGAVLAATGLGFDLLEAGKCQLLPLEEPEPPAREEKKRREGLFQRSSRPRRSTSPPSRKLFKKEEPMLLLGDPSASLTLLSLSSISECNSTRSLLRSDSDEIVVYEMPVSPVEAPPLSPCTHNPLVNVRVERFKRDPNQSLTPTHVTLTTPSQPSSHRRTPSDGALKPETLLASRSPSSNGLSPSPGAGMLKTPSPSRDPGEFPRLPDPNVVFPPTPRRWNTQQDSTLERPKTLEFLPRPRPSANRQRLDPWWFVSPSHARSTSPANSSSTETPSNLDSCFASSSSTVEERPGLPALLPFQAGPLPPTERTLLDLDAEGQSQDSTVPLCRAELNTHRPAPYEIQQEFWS
Chain of Calcium/calmodulin-dependent protein kinase kinase 2 (Homo sapiens), Q96RR4 [T85S] (Q96RR4 whole entry T85S): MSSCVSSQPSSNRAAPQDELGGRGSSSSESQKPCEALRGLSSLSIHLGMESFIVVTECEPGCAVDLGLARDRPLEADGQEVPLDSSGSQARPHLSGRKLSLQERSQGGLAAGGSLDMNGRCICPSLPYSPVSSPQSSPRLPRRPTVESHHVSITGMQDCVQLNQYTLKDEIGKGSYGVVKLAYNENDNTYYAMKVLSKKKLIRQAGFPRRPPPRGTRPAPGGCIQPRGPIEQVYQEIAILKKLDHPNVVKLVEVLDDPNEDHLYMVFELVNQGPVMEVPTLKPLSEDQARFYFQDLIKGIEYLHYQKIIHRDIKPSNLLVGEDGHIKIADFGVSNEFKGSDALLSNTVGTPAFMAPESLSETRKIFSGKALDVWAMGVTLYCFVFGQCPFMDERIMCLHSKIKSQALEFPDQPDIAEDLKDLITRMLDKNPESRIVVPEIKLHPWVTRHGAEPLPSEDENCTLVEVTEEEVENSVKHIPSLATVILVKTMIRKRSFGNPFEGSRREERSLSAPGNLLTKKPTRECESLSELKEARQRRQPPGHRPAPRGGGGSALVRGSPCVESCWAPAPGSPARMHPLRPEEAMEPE
Chain of Calcium/calmodulin-dependent protein kinase kinase 1 (Homo sapiens) (Q8N5S9 whole entry, looked up): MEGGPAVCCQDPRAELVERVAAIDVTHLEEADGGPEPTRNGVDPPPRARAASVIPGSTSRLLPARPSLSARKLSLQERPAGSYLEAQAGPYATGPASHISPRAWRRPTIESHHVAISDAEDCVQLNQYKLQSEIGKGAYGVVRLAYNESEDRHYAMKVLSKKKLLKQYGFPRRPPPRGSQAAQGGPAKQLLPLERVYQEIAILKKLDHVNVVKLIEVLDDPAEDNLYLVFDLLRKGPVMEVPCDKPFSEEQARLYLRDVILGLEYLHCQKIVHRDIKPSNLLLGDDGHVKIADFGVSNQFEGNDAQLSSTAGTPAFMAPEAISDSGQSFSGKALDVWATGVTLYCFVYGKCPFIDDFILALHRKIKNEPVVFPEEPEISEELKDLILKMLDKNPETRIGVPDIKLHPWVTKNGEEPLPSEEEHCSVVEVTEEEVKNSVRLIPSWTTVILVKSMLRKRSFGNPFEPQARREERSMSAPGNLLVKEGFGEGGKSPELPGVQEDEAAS
Chain of Proto-oncogene tyrosine-protein kinase receptor Ret (Homo sapiens) (P07949 whole entry): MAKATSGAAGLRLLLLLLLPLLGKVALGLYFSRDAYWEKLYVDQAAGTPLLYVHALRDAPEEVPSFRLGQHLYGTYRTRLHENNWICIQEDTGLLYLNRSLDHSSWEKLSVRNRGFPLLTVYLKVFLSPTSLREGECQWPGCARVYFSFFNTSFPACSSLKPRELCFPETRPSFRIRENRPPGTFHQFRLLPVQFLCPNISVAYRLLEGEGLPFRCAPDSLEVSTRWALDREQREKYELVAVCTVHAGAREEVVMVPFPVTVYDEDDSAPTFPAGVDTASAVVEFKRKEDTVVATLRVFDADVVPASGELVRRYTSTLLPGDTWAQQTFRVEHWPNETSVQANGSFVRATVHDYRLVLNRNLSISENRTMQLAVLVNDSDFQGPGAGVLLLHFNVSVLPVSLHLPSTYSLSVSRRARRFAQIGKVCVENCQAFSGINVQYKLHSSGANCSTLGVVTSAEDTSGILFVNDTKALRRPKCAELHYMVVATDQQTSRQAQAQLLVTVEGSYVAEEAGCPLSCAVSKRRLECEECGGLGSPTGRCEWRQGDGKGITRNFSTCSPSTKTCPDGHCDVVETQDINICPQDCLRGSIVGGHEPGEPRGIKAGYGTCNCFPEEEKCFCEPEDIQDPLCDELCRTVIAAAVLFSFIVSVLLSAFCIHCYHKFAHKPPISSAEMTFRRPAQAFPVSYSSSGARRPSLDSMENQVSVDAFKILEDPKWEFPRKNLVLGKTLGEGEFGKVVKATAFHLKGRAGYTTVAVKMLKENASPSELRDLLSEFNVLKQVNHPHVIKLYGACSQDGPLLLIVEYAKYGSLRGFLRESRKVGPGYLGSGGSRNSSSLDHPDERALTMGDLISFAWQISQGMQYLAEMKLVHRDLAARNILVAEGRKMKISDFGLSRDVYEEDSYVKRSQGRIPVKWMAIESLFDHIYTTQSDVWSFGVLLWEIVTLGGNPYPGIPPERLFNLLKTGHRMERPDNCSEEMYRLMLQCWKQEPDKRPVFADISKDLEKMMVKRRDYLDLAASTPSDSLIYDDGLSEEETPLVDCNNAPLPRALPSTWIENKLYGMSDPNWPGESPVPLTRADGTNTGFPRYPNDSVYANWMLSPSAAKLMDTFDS

Which inhibition [1] does the source give for `CN(C)C(=O)c1cc2cnc(Nc3ccc(NC(=O)CCCCCCCN=C=S)cc3)nc2n1C1CCCC1` here?
The inhibition was 48%.

What about the inhibition at 0.5 µM (SiHa) of the same compound?
The inhibition at 0.5 µM was 11%.

What about the IC50 (NCI-H1299 [2]) of the same compound?
Its IC50 is 203 nM.

What about the Activity (NCI-H1299 [3]) of the same compound?
The Activity was “Active”.

And the Activity (A549)?
Its Activity is “Active”.

What about the Activity [4] of the same compound?
The Activity was “Non-Toxic”.

What about the inhibition [5] of the same compound?
The inhibition was -7%.

What about the inhibition [6] of the same compound?
The inhibition was 31%.

And the inhibition [7]?
Its inhibition is 77%.

What about the inhibition [8] of the same compound?
Its inhibition is 34%.

What about the inhibition [9] of the same compound?
The inhibition was 88%.

And the inhibition [10]?
The inhibition was 88%.

And the inhibition [11]?
The inhibition was 1%.

And the inhibition [12]?
The inhibition was 13%.

What about the inhibition [13] of the same compound?
Its inhibition is 1%.

What about the inhibition [14] of the same compound?
The inhibition was 55%.

And the inhibition [15]?
The inhibition was 26%.

What about the inhibition [16] of the same compound?
The inhibition was 9%.

And the inhibition [17]?
The inhibition was 22%.

And the inhibition [18]?
Its inhibition is 61%.

What about the inhibition (Homo sapiens) of the same compound?
Its inhibition is -4%.

What about the inhibition [19] of the same compound?
The inhibition was 8%.

From ChEMBL document CHEMBL4376814, “Novel cyclin-dependent kinase 9 (CDK9) inhibitor with suppression of cancer stemness activity against non-small-cell lung cancer” (Eur J Med Chem, 2019)
